These results are taken from paper PMC12272725 (Chemical Science, 2025).

Common to all, as to type: cell-based, human
In assay [1] the test system is RPE-1 cells. A digest of the protocol:
(§1)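 Human cells (A549 lung cancer, RPE-1 non-cancerous epithelial) were incubated with test compound for 4 h, the medium was replaced, and the cells were either irradiated or kept dark, then incubated a further 48 h. Viability was read by resazurin. Irradiation was 510 nm for 10 min (non-extended BODIPYs) or 645 nm (extended BODIPYs). IC50 was found dark and irradiated. […]. PPIX was the positive control.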

Assay [2] relates to A549 cells. A digest of the protocol:
as §1

Assay [3] concerns A549 cells. In words: Intracellular total ROS generation, DCFH trap, A549 cells. The note with it: A549, 5 μM, 645 nm for 1 h. The gist of the method:
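A549 cells were loaded with the total-ROS trap dichlorodihydrofluorescein (DCFH) and test compound, then irradiated at 645 nm for 1 h at 37 °C. The trap's fluorescence gave intracellular ROS generation. DCFH alone was the control.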

The mark [4] stands for this setting: read-out: IC50 upon 645 nm irradiation, 645 nm for 1 h (9.00 J/cm2).

Like-named read-outs stand apart in the source and are kept apart here. Bounds are passed on as bounds.

Consider `C=CC1=C(C)c2cc3[nH]c(cc4nc(cc5[nH]c(cc1n2)c(C)c5CCC(=O)O)C(CCC(=O)O)=C4C)c(C)c3C=C` [PPIX], for which the Phototoxicity index in assay [1] (510 nm for 10 min) is recorded as 350 ± 120; in assay [1] (645 nm for 1 h), 360 ± 160; in assay [2] (510 nm for 10 min) it was 220 ± 30; in assay [2] (645 nm for 1 h) it was 111 ± 4. The IC50 is above 100000 nM in assay [1] (read-out: IC50 in the dark, dark, Table 3 (645 nm series)); 300 ± 100 nM in assay [1] (read-out: IC50 upon 510 nm irradiation, 510 nm for 10 min (2.44 J/cm2)); 300 ± 100 nM in assay [1] (setting [4]); 900 ± 30 nM in assay [2] (setting [4]). Moreover, the “Intracellular ROS generation” value in assay [3] is on record as “elevated above control”.
